Assay results reported in ChEMBL document CHEMBL1141576, “Design of new potent and selective secretory phospholipase A2 inhibitors. Part 5: synthesis and biological activity of 1-alkyl-4-[4,5-dihydro-1,2,4-[4H]-oxadiazol-5-one-3-ylmethylbenz-4'-yl(oyl)] piperazines” (Bioorg Med Chem, 2008).

Experiments:
[1] = target: Phospholipase A2, major isoenzyme (Sus scrofa, UniProt P00592); assay: Inhibition of pig pancreatic PLA2 by fluorometric assay
In short: (§1)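 Fluorimetric PLA2 assay after Radvanyi et al. Enzymes were secretory human recombinant group II PLA2 and secretory porcine pancreatic group I PLA2. Concentration of the fluorescent substrate determined by UV spectrometry in a quartz cell. Values reported as IC50.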

[2] = target: T1, Phospholipase A2, membrane associated (Homo sapiens, UniProt P14555); assay: Inhibition of human recombinant PLA2 by fluorometric assay; in short: as §1
T1 sequence (P14555 whole entry): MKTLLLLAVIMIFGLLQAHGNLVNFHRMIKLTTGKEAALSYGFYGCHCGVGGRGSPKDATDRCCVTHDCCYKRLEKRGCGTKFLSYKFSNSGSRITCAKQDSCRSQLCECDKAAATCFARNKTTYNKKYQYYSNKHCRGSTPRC

[3] = Lipophilicity, log P of the compound; type: physicochemical; conditions: octanol/water
In short: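 logP of the free base calculated with Rekker's hydrophobic fragmental constants method.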

Rattus norvegicus [4] = assay: Inhibition of carrageenan-induced hind paw edema in rat assessed as decrease in paw volume at 10 mg/kg, po after 5 hrs; type: functional; set-up: scale not given: the % may be the effect or the level left
In short: (§2)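 Rats. Compound given ip or orally 1 h before carrageenan injection into the hind leg; doses 5, 10 and 20 mg/kg. Indomethacin used as positive control. Edema volume measured at 0, 3 and 5 h after carrageenan.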

Mus musculus [5] = assay: Antiinflammatory activity against croton oil-induced ear edema in mouse at 1 mg/ear; type: functional
In short: (§3)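 Mice, anaesthetized. Test compound applied locally to inner surface of ear (or given per os); 1 h later croton oil applied to the ear to induce edema. 5 h after croton oil, edematous tissue punched out with a gimlet and compared with tissue from a control site to calculate percent inhibition. Results reported as mean of the animals tested, with number of experiments.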

Rattus norvegicus [6] = assay: Inhibition of carrageenan-induced hind paw edema in rat assessed as decrease in paw volume at 10 mg/kg; type: functional; set-up: scale not given: the % may be the effect or the level left; in short: as §2
Mus musculus [7] = assay: Antiinflammatory activity against croton oil-induced ear edema in mouse at 0.5 mg/ear; type: functional; in short: as §3

Chain of Phospholipase A2, major isoenzyme (P00592 whole entry): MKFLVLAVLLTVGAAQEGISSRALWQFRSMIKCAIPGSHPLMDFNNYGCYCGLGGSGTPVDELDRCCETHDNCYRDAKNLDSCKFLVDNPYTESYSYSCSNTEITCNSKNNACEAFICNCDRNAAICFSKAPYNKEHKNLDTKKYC

SMILES	IC50 [1] [µM]	IC50 [2] [µM]	logP ([3]; read-out: LogP)	logP [3]	Activity (Rattus norvegicus [4]) [%]	Activity (Mus musculus [5]) [%]	Activity (Rattus norvegicus [6]) [%]	Activity (Mus musculus [7]) [%]
CCCCCCCCCCCCCCCCCCCCN1CCN(C(=O)c2ccc(Cc3noc(=O)[nH]3)cc2)CC1	> 100	0.1	8.89					
CCCCCCCCCCCCCCN1CCN(C(=O)c2ccc(Cc3noc(=O)[nH]3)cc2)CC1	> 100	9	5.78		65	47.83		
CCCCCCCCCCCCCCN1CCN(Cc2ccc(-c3nc(=O)o[nH]3)cc2)CC1	> 100	> 100	5.3					
CCCCCCCCCCCCCCCCN1CCN(C(=O)c2ccc(-c3nc(=O)o[nH]3)cc2)CC1	> 100	> 100	6.53					
CCCCCCCCCCCCCCN1CCN(C(=O)c2ccc(-c3nc(=O)o[nH]3)cc2)CC1	> 100	> 100	5.48					
CCCCCCCCCCCCCCN1CCN(Cc2ccc(Cc3noc(=O)[nH]3)cc2)CC1	> 100	> 10	5.59			51.45	79	
CCCCCCCCCCCCCCCCN1CCN(Cc2ccc(Cc3noc(=O)[nH]3)cc2)CC1	> 100	10	6.63					
CCCCCCCCCCCCCCN1CCN(c2ccc(Cc3nc(=O)o[nH]3)cc2)CC1	> 100	4.5	5.95					
CCCCCCCCCCCCCCCCCCCCCCN1CCN(C(=O)c2ccc(Cc3noc(=O)[nH]3)cc2)CC1	> 100	0.1		9.932				
CCCCCCCCCCCCCCCCN1CCN(C(=O)c2ccc(Cc3nc(=O)o[nH]3)cc2)CC1	> 100	4	6.81					
CCCCCCCCCCCCCCCCCCN1CCN(Cc2ccc(Cc3nc(=O)o[nH]3)cc2)CC1	> 100	2.2	7.67					
COc1ccc2c(c1)c(CC(=O)O)c(C)n2C(=O)c1ccc(Cl)cc1 [INDOMETHACIN]					16		73	43.11

Continued, in another order:

IC50 [1] [µM]	IC50 [2] [µM]	logP ([3]; read-out: LogP)	logP [3]	SMILES	Activity (Rattus norvegicus [4]) [%]	Activity (Mus musculus [5]) [%]	Activity (Rattus norvegicus [6]) [%]	Activity (Mus musculus [7]) [%]
> 100				CCCCCCCCCCCCCCOc1ccc(Cc2noc(=O)[nH]2)cc1				
> 100	18.7	6.3		CCCCCCCCCCCCCCN1CCN(C(=O)c2ccc(CCc3nc(=O)o[nH]3)cc2)CC1				
> 100	3.5	6.98		CCCCCCCCCCCCCCCCN1CCN(c2ccc(Cc3noc(=O)[nH]3)cc2)CC1				
> 100		8.02		CCCCCCCCCCCCCCCCCCN1CCN(c2ccc(Cc3noc(=O)[nH]3)cc2)CC1				
> 100	1.1	7.56		CCCCCCCCCCCCCCCCCCN1CCN(C(=O)c2ccc(-c3noc(=O)[nH]3)cc2)CC1				
> 100	5.3	6.81		CCCCCCCCCCCCCCN1CCN(C(=O)c2ccc(CCCc3noc(=O)[nH]3)cc2)CC1				
> 100	5.08	7.37		CCCCCCCCCCCCCCCCCCN1CCN(Cc2ccc(-c3noc(=O)[nH]3)cc2)CC1				
> 100	0.8	7.86		CCCCCCCCCCCCCCCCCCN1CCN(C(=O)c2ccc(Cc3noc(=O)[nH]3)cc2)CC1				
> 100	> 100	6.34		CCCCCCCCCCCCCCCCN1CCN(Cc2ccc(-c3noc(=O)[nH]3)cc2)CC1				
